# In the library only some 4.5% were active in any assay of this set; here they are far more common.
# TAAR1 agonist – agonists of human TAAR1. Q96RJ0. AID 624467. CHO RD-HGA16 TAAR1, Fluo-8 calcium fluorescence; vehicle wells 0%, saturating PEA agonist 100%. activation, % at 3 µM. 360,000 compounds, 0.99% hits;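 active = activation above the mean activation of all test compounds in the run plus 3 SD, cut at about 38% in these data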
# Target sequence (Q96RJ0 whole entry, looked up): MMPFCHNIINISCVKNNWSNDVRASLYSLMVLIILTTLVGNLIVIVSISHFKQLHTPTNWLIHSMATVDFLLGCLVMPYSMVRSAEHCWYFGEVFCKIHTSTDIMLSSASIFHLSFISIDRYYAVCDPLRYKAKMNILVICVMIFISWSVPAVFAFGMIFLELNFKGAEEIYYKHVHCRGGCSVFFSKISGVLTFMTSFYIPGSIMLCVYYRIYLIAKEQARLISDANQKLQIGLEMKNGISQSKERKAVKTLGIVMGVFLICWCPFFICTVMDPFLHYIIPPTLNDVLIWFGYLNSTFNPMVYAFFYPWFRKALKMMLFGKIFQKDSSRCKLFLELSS
#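 Test system: RD-HGA16 (CHO) cells co-expressing Gα16 and hTAAR1; dosing: one-point dosing at 3 µM (nominal); timing: 17-24 h seeding, 75 min 37 °C dye, 30 min RT; signal: kinetic Fluo-8 calcium fluorescence; read-out basis: % activation relative to PEA EC100 response; controls: DMSO and PEA EC100; replicates: n 1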
# OX1R antag-1 – blocks the human orexin 1 receptor. O43613. CHO/OX1R cells, Fluo-8 calcium fluorescence, orexin A. 330,000 compounds, 0.43% hits. inhibition, % at 5 µM;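 active = inhibition above its plate's threshold, mean inhibition of all tested compounds on the plate plus 3 SD, cut at about 37% in these data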
# GPR7 antag – blocks human GPR7 receptor signaling; P48145; GPR7-expressing cells, fluorescence antagonist assay; inhibition, % at 4.4 µM; 290,000 compounds, 1.1% hits; in the data active = inhibition above about 16%, passing the limit was not always enough;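 note: cells stimulated with the agonist NPW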
# Target sequence (P48145 whole entry, looked up): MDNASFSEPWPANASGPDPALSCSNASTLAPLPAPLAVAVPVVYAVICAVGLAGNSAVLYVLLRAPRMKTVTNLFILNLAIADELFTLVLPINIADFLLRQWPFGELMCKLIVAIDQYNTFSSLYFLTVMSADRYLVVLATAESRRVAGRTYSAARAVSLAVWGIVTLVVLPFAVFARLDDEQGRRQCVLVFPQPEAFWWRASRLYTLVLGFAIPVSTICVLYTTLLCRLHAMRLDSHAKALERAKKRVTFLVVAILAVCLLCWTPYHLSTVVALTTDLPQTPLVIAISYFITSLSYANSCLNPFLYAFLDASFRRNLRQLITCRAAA
# OX1R antag-2 – antagonists of human orexin 1 receptor (OX1R); OX1R-expressing cells, FRET antagonist read-out; inhibition, % at 6.6 µM; O43613; 330,000 compounds, 1.8% hits; in the data active = inhibition mostly above about 38%, no sharp cut-off; inactive = mostly below about 40%
# CHO parental Ca – counter-screen: ATP calcium response change in parental CHO cells | inhibition, % at 5.6 µM | parental CHO-K1, ATP-induced calcium, Fluo-8 fluorescence | 330,000 compounds, 0.63% hits;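 active = inhibition above that plate's mean sample inhibition plus 3 SD, cut at about 26% in these data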
#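 Assay system: untransfected parental CHO cell line. Also added: ATP agonist challenge. Dosing: one dose, 5.6 µM nominal. Measured by: Fluo-8 fluorescence. Read-out: % inhibition. Benchmarks: ATP wells versus no-ATP DMSO wells. Repeats: no replicates.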
# TAAR1 antag – human TAAR1 antagonism. Q96RJ0. CHO RD-HGA16 TAAR1, Fluo-8 calcium fluorescence, antagonist. inhibition, % at 3 µM. 360,000 compounds, 1.5% hits. AID 624466;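 active = inhibition above a per-plate cutoff, the mean inhibition of test compounds on that plate plus 3 SD, cut at about 49% in these data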
#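 Assay system: RD-HGA16 CHO cells with stable hTAAR1 and Gα16 / Reagent: EC80 β-phenethylamine stimulus / Doses: 3 µM, single point / Timing: dye loading 75 min at 37 °C, then 30 min room temperature / Measured by: Fluo-8 intracellular calcium dye fluorescence, real-time kinetic reads / Controls: vehicle wells and EC80 agonist wells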
# TAAR1 ag confirm – confirmation of human TAAR1 agonists; 2,400 compounds, 82% hits; AID 651783; shares compounds with TAAR1 agonist; activation, % at 3 µM; CHO RD-HGA16 TAAR1, Fluo-8 calcium fluorescence; scaled: DMSO 0%, maximal phenethylamine 100%;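 active = activation above a cutoff set at the run's mean compound activation plus 3 SD, cut at about 39% in these data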
# Ga16 nonsel ag – nonselective agonist in parental cells, TAAR1 agonist counter-screen; activation, % at 3 µM; shares compounds with TAAR1 agonist; 2,400 compounds, 50% hits; CHO-Ga16 parental, Fluo-8 calcium fluorescence; normalized to maximal ATP response, DMSO zero;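 active = activation above the run cutoff, the mean activation over all tested wells plus 3 SD, cut at about 12% in these data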
# TAAR1 desensitize – human TAAR1 agonist that also desensitizes the receptor; shares compounds with TAAR1 agonist; CHO RD-HGA16 hTAAR1, Fluo-8 calcium, beta-PEA response inhibition; inhibition, % at 3 µM; 2,400 compounds, 46% hits; AID 651951;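 active = inhibition above the run cutoff, the mean inhibition of all test compounds plus 3 SD, cut at about 49% in these data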;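 note: beta-PEA stimulus applied at its EC80; loss of beta-PEA calcium signal after compound pretreatment read as receptor desensitization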
# Ga16 antag count – counter-screen for TAAR1 agonists: nonselective Ga16 antagonists; CHO-Ga16 ATP-induced calcium, Fluo-8 fluorescence; AID 651952; inhibition, % at 3 µM; shares compounds with TAAR1 agonist; 2,400 compounds, 39% hits;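 active = inhibition above the plate's mean compound inhibition plus 3 SD, computed per plate, cut at about 22% in these data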
# A number is an active result; i = inactive; nt = no result given.
SMILES,TAAR1 agonist,OX1R antag-1,GPR7 antag,OX1R antag-2,CHO parental Ca,TAAR1 antag,TAAR1 ag confirm,Ga16 nonsel ag,TAAR1 desensitize,Ga16 antag count
COc1ccc(Cc2nnc(NC(=O)C3CC(=O)N(CCc4ccc(F)cc4)C3)s2)cc1OC (stereo not drawn),i,i,i,i,i,i,nt,nt,nt,nt
COc1ccc(S(=O)(=O)n2nc(OCc3cccs3)cc2N)cc1,i,i,i,i,i,i,nt,nt,nt,nt
COc1cccc2c1Oc1ncccc1N(C(=O)CCC(=O)NCc1ccccc1)C2,i,i,i,i,i,i,nt,nt,nt,nt
COc1ccccc1C(=O)Nc1ccc2c(c1)CCCN2C(=O)c1ccccc1,i,i,i,i,i,i,nt,nt,nt,nt
O=C(NCCc1ccccc1)C(=O)NCC1CCCN1S(=O)(=O)c1ccccc1 (stereo not drawn),59,i,nt,42,i,76,85,i,80,38
O=C(NCCc1ccccc1)c1cc2ncc(Br)cn2n1,47.6,i,i,i,i,i,57.1,i,i,i
Cc1cc(N/N=C/c2ccccc2O)c2ccccc2n1,nt,i,i,i,i,nt,nt,i,nt,i
COC(=O)[C@]12C[C@H](CC(=O)NCCCCc3ccccc3)C(=O)N(CCC3=CCCCC3)C1=C[C@H](C(C)(C)C)O[C@@H]2C,i,nt,nt,nt,nt,i,nt,nt,nt,nt
COc1ccccc1C(=O)NC1CCCc2ccccc21 (stereo not drawn),i,i,i,i,i,i,nt,nt,nt,nt
CCCCCCn1c(=O)[nH]c2nc3cc(N)c(C)cc3nc2c1=O,118,nt,i,nt,nt,72,105,85,i,49
CCOC(=O)/C(=C\c1ccc(N2CCC(c3ccccc3)=N2)cc1)C(C)=O,i,nt,nt,nt,nt,i,nt,nt,nt,nt
CC(C)C[C@@H](COCc1cccc(Cl)c1)N1CCN(C(=O)c2ccc(C(F)(F)F)cc2)CCC1=O,i,nt,nt,nt,nt,i,nt,nt,nt,nt
CCOc1ccc(NS(=O)(=O)c2ccc(C(=O)NCC(c3ccco3)N3CCCCC3)cc2)cc1 (stereo not drawn),84.0,nt,nt,nt,nt,i,91.3,41.0,53.9,38.2
COc1cc(C[C@@H](C)[C@@H](C)Cc2ccc(O)c(OC)c2)ccc1O,i,i,nt,i,i,i,nt,nt,nt,nt
CCOC(=O)C1=NN(C(=O)c2cccc(Br)c2)C(O)(C(C)(C)C)C1 (stereo not drawn),nt,i,i,i,i,nt,nt,nt,nt,nt
CC1CC1C(=O)OCC(=O)N(C)c1c(N)n(Cc2ccccc2)c(=O)[nH]c1=O (stereo not drawn),50.7,i,nt,i,i,i,i,13.9,i,i
COc1ccc(CC(=O)NC(=S)Nc2cccc(C)c2)cc1,82,i,nt,i,i,49,71,50,52,45
CN1OC[C@@H]2CN(C(=S)NCCc3ccccc3)[C@H](c3ccc(-n4ccnc4)cc3)C[C@@H]21,47,nt,nt,nt,nt,i,49,i,i,i
CCOc1ccc(NS(=O)(=O)c2ccc(C(=O)NCc3ccccn3)cc2)cc1,70.6,i,nt,i,i,i,120.2,58.6,67.3,29.6
O=C(/C=C/c1ccccc1)NCc1cccnc1,i,i,i,i,i,i,nt,nt,nt,nt
COc1ccc(/C=C/C(=O)NC(=S)NNC(=O)Cc2cccs2)cc1,48.4,i,i,i,i,i,i,18.6,i,25.4
CC(=O)c1c(C)[nH]c(C(=O)OCc2nnc(-c3ccc([N+](=O)[O-])cc3)o2)c1C,48.1,i,nt,i,i,i,i,i,i,i
O=C(Cn1cnc2c(nnn2-c2ccccc2)c1=O)NCc1ccc(F)cc1,i,i,i,i,i,i,nt,nt,nt,nt
COc1ccccc1CCNC(=O)Cn1ccc2cc(S(=O)(=O)N3CCC(C)CC3)ccc21,i,i,i,i,i,i,nt,nt,nt,nt
CC(C)OC(=O)CN1C(=O)S/C(=C/c2ccc(N3CCCCC3)o2)C1=O,63,i,i,i,i,65,53,55,59,64
SMILES,TAAR1 agonist,OX1R antag-1,GPR7 antag,OX1R antag-2,CHO parental Ca,TAAR1 antag,TAAR1 ag confirm,Ga16 nonsel ag,TAAR1 desensitize,Ga16 antag count
CN(C)S(=O)(=O)Oc1ccc(Cl)cc1C(=O)Nc1ccc(F)cc1F,i,i,i,i,i,i,nt,nt,nt,nt
CC(=O)Nc1sc(/C(C#N)=C/c2ccc(Cl)c(Cl)c2)nc1-c1ccc(C)cc1,68,nt,i,nt,nt,81,42,56,76,67
CC(=O)OC1CC2(C)/C(=N\O)CCC2C2CCc3cc(O)ccc3C12 (stereo not drawn),i,nt,i,nt,nt,i,nt,nt,nt,nt
c1cc2c(cc1C1CCCCC1)c1c3n2CCN=C3CCC1,66,i,i,i,i,i,59,24,i,i
COc1cc2c(cc1OC)C(c1ccccc1)N(Cc1ccc(S(=O)(=O)NC(=O)c3ccco3)cc1)CC2 (stereo not drawn),i,nt,nt,nt,nt,i,nt,nt,nt,nt
CCOC(=O)N1CCC(NC(=O)c2cnn3c(C(F)(F)F)cc(-c4cccc(OC)c4)nc23)CC1,71,i,nt,i,i,i,i,i,i,i
CC1(C)NC(=O)N(Cc2cc(=O)n3ccsc3n2)C1=O,i,i,i,i,i,i,nt,nt,nt,nt
CC1CN(C(NC(=O)C(C)(C)C)C(Cl)(Cl)Cl)CC(C)O1 (stereo not drawn),65.0,i,i,i,i,i,85.0,i,i,i
COC(=O)c1cc(NC(=O)CN2C(=O)CSC2=O)ccc1Cl,70,i,i,i,i,i,i,i,i,i
COc1ccc(N/N=C/c2c(C(=O)O)ccc3ccccc23)cc1,62,i,i,i,i,i,62,13,i,i
CN(C)C(=O)CN1c2cccc3cccc(c23)S1(=O)=O,i,i,i,i,i,i,nt,nt,nt,nt
CCOc1ccc(NS(=O)(=O)c2ccc(C(=O)NCC(c3ccco3)N(C)C)cc2)cc1 (stereo not drawn),89.3,i,nt,i,i,i,79.9,50.0,i,38.8
CCOc1cc(CN2CCCC(N3CCc4ccccc4C3)C2)ccc1O (stereo not drawn),i,nt,i,nt,nt,i,nt,nt,nt,nt
Cc1cccc(CSC(=N)N)c1,67,i,i,i,i,i,93,i,68,i
CCC1(c2ccc(F)cc2)NC(=O)N(CC(=O)N2c3ccccc3CC2C)C1=O (stereo not drawn),76,i,nt,i,i,i,84,47,i,30
CCCCNc1ncnc2sc3c(c12)CCN(CCC)C3,i,i,i,i,i,i,nt,nt,nt,nt

# Assay outcomes: PubChem, The Scripps Research Institute Molecular Screening Center
